We go through six compounds from ChEMBL document CHEMBL3817787, “Lead Optimization of 2-Phenylindolylglyoxylyldipeptide Murine Double Minute (MDM)2/Translocator Protein (TSPO) Dual Inhibitors for the Treatment of Gliomas” (J Med Chem, 2016).

In data set [1] the target is Translocator protein (Rattus norvegicus) (UniProt P16257). In words: (§1) Displacement of [3H]PK11195 from TSPO in rat kidney mitochondrial membrane after 90 mins by liquid scintillation counting method. Type of data set: cell membranes. Summed up:
(§2)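 TSPO binding by radioligand displacement of the TSPO-selective [3H]PK11195 across a concentration range; Ki derived.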

Data set [2] addresses Translocator protein (Rattus norvegicus, UniProt P16257). The description is as §1. Type of data set: cell membranes. Summed up:
as §2

Data set [3] in a line: Antiproliferative activity against human U87MG cells expressing wild type p53 after 48 hrs by MTS assay. Conditions: U-87 MG.
The species entered for data set [4] is Homo sapiens. In words: Growth inhibition of human U87MG-derived CSC at 100 uM after 7 days by MTS assay relative to control. Type of data set: functional. Summed up: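 Glioma CSC viability measured after 24 h and after prolonged (seven-day) exposure, at concentrations up to 100 µM; CSC depletion expressed versus control.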
In data set [5] the test system is T98G. Nature of the data set: Growth inhibition of human T98G cells expressing p53 mutant after 48 hrs by MTS assay relative to control. Type of data set: functional. The essentials:
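Wild-type p53 U87MG and U343MG cells and mutant-p53 T98G cells were treated with a range of compound concentrations, using the same protocol for each line. Viability was read by MTS assay, and the 48 h treatment with 100 nM–10 µM is stated for U87MG. Results are given as percent inhibition or viable cells versus control, with IC50 taken from concentration–response curves.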

A short description of data set [6]: Antiproliferative activity against human U343MG cells expressing wild type p53 after 48 hrs by MTS assay. The settings on record: U-343MG.
A short description of data set [7]: Antiproliferative activity against human MSC at 0.01 to 10 uM after 48 hrs by MTS assay. Conditions: in the assay text read “0.1 to 10 uM” for “0.01 to 10 uM”. The essentials: (§3)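 Non-tumoural human mesenchymal stem cells exposed to 100 nM-10 µM for 48 h; viability read by MTS assay.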
Data set [8] in a line: Antiproliferative activity against human MSC at 10 uM after 48 hrs by MTS assay. Summed up: as §3
Data set [9] can be described thus: Growth inhibition of human U87MG cells at 50 uM after 72 hrs by MTS assay relative to control. The format is functional, U-87MG ATCC. The settings on record: U-87 MG, read-out: GI. Summed up: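 U87MG cells were exposed to temozolomide (50 µM) alone or combined with 100 nM dual inhibitor for at least 72 h. Viability was measured and expressed as reduction relative to untreated control.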

The source made the active and inactive calls. No cut-off for these calls is given here.

Sequence of Translocator protein (Rattus norvegicus) (P16257 whole entry, looked up): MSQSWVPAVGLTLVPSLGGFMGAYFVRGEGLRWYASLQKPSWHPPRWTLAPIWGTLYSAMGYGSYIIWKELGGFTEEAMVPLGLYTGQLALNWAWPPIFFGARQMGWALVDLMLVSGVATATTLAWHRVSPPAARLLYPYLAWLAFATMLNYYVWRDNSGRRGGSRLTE
Sequence of Translocator protein (P16257 whole entry, looked up): as above

For `CC[C@H](C)[C@H](NC(=O)[C@@H](NC(=O)C(=O)c1c(-c2ccccc2)[nH]c2ccccc12)C(C)C)C(=O)OC`, in data set [1], the inhibition result is “Dose-dependent effect”. The same compound yielded a Ki in data set [2] of 783 nM.

On to `COc1ccc(C2=NC(c3ccc(Cl)cc3)C(c3ccc(Cl)cc3)N2C(=O)N2CCNC(=O)C2)c(OC(C)C)c1` (centres undefined), for which the IC50 in [3] was 6500 nM; in data set [6] it was 12600 nM. The growth inhibition (GI) in data set [4] came out at 45%. In addition, in data set [5], the “growth inhibition (GI)” value is “inactive”.

Turning to `CCOC(=O)[C@H](Cc1ccccc1)NC(=O)[C@H](CC(C)C)NC(=O)C(=O)c1c(-c2ccccc2)[nH]c2ccccc12`, the values for the IC50 in data set [3] and in data set [6] were 2600 nM and 2100 nM, respectively. Further, the Activity entry in [7] is recorded as “Non-toxic”; in data set [8] it was “Toxic”. Besides, in data set [4], the growth inhibition (GI) is 65%. Besides, in data set [5], the “growth inhibition (GI)” value was “inactive”. In addition, the inhibition entry in data set [1] was “Dose-dependent effect”. Also, in data set [2], the Ki came to 430 nM.

For `Cn1nnc2c(C(N)=O)ncn2c1=O` [TEMOZOLOMIDE], the inhibition of growth at 50 µM in data set [9] was 55%.

For `CC[C@H](C)[C@H](NC(=O)C(=O)c1c(-c2ccccc2)[nH]c2ccccc12)C(=O)N[C@H](C(=O)OC)[C@@H](C)CC`, the inhibition result in [1] is “Dose-dependent effect”. In [2], this compound yielded a Ki of 1000 nM.

`COC(=O)[C@H](CC(C)C)NC(=O)[C@@H](NC(=O)C(=O)c1c(-c2ccccc2)[nH]c2ccccc12)C(C)C`: the inhibition entry in data set [1] was “Dose-dependent effect”. In addition, in [2], the Ki worked out at 365 nM.
